# This is a sample that favours compounds with a hit; in the whole collection about 3.3% have one here.
# ROMK mod – human ROMK K+ channel modulation, primary screen. actives 2% (n = 130,000). B-score at 10 µM. P48048. Tet-inducible ROMK, thallium flux fluorescence; actives lie on both sides;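 active = signal ratio slope over the read window, or its plate-corrected B-score, at least 3 SD from the plate mean, either direction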;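 also: B-score of the F/F0 ratio slope over 7 to 12 s after thallium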
# PMI act – activators of human phosphomannose isomerase | activation factor at 20 µM | purified human PMI, coupled resazurin fluorescence, 20 min; active compounds read high; 1 = vehicle control, 0 substrate-free wells | actives 0.005% (n = 190,000) | P34949;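 active = activation factor of 2 or more at 20 µM, relative to plate controls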
# ABCB1 inh – human ABCB1 inhibition, ABCG2 as counter-screen | inhibition, % at 6.6 µM | AID 1326 | actives 0.067% (n = 190,000) | P08183 | CCRF-Adr cells, JC-1 efflux, flow cytometry; in the data active = inhibition above about 40%;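 also: 0% = vehicle and 100% = reference inhibitor; higher value means more JC-1 retained so stronger ABCB1 efflux block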
# Target sequence (P08183 whole entry, looked up): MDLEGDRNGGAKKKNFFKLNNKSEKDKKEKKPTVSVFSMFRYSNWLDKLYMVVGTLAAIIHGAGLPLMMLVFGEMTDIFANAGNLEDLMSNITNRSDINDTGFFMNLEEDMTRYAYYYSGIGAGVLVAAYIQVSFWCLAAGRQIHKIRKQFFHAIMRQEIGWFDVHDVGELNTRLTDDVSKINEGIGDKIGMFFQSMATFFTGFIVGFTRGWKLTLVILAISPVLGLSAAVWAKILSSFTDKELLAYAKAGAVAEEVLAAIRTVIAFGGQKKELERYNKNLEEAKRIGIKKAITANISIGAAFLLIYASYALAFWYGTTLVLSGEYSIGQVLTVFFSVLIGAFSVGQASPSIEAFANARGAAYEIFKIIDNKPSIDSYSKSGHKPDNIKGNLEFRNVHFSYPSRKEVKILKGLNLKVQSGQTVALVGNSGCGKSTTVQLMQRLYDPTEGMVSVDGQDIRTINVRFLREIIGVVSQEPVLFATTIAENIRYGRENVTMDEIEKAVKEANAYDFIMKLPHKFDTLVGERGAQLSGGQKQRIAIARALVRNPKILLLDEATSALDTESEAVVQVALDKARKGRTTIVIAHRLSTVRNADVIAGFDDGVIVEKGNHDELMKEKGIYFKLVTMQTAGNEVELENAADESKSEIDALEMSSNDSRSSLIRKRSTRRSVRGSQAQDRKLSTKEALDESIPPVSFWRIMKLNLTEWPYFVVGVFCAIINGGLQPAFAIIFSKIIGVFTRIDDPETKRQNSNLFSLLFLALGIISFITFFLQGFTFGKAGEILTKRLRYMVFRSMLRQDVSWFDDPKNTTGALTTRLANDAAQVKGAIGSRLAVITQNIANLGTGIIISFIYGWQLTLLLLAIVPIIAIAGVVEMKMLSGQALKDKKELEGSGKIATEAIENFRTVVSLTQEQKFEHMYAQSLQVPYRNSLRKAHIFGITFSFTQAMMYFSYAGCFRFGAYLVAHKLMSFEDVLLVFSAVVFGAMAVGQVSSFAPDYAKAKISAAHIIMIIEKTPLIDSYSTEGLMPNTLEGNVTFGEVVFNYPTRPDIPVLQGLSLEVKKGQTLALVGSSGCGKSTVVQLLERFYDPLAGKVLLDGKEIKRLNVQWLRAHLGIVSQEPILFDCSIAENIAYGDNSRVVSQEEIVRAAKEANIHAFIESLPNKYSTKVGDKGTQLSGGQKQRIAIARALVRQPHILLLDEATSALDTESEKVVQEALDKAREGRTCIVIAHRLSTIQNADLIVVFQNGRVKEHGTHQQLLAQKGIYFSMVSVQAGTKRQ
# KCC2 mod – modulators of human KCC2 chloride dependent transport. Q9H2X9. KCC2 cells, thallium flux FluoZin-2 fluorescence. actives 2.2% (n = 190,000). AID 1456. B-score of Tl+ flux slope (higher = more flux/activation; lower = inhibition) at 10 µM;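 active = thallium flux slope and its plate-corrected score both differing from the plate sample mean at a set confidence after two filtering rounds, in either direction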;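 also: slope of fluorescence scaled to starting intensity during 10 to 20 s after thallium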
# ABCG2 block – inhibitors of human ABCG2 transporter, ABCB1 counter-screen; Q9UNQ0; IgMXP3 cells, JC-1 efflux, flow cytometry; inhibition, % at 6.6 µM; actives 0.1% (n = 190,000); AID 1325;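 active = inhibition above 80%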;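 also: 0% = DMSO and 100% = nicardipine control wells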
#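 Read-out basis: Efflux inhibition in percent versus controls | Test system: ABCG2 IgMXP3 and barcoded ABCB1 CCRF-Adr cell mix | Quantity: 3 million cells/mL in well | Schedule: 10 min at 25 °C | Control set: Nicardipine as high control, DMSO as low control | Reagent: JC-1 as fluorescent efflux pump substrate | Signal: Flow cytometry of retained JC-1 fluorescence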
# PMI act satM6P – increases human PMI activity with near-saturating mannose 6-phosphate. coupled PMI enzyme assay, resazurin fluorescence, 20 min; active compounds read high; 1 = untreated enzyme, 0 = substrate-free blank. P34949. activation factor at 20 µM. AID 1216. actives 0.34% (n = 190,000);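 active = activation factor of 2 or more at 20 µM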
#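 Material: human phosphomannose isomerase with PGI, G6PDH, diaphorase coupling enzymes / Reagent: Man-6-P substrate 1.0 mM / Dosing: single compound dose of 20 µM, 1% DMSO final / Incubation: enzyme reaction with compound 20 min at room temperature / Signal: resorufin fluorescence (Ex 544/Em 590 nm) from resazurin via diaphorase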
# KCC2 sec1 – confirmation of human KCC2 transport modulators; shares compounds with KCC2 mod; HEK293-KCC2, thallium flux, FluoZin2 fluorescence; active compounds read high; normalised thallium flux (F/F0 slope) at 10 µM; actives 15% (n = 3,700); AID 1713;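 active = thallium flux slope above the same plate's solvent-only control mean plus 3 SD; inconclusive = the two replicate wells disagree; inactive = no significant difference from solvent-only control wells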
# KCC2 bumet counter – bumetanide-insensitive thallium flux in KCC2 cells with ouabain, counter-screen | shares compounds with KCC2 mod | HEK293-KCC2 + bumetanide/ouabain, thallium flux FluoZin2; active compounds read high | normalized thallium flux at 10 µM | actives 49% (n = 3,700) | AID 1714;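 active = thallium entry rate above the same plate's blocked-transporter control wells by more than 3 SD; inconclusive = the two repeat wells disagree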;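 also: raw slope of fluorescence over initial fluorescence between 10 and 20 s after thallium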
# KCC2 sec2 – KCC2 (human) modulation, second secondary assay. shares compounds with KCC2 mod. HEK293-KCC2, thallium flux FluoZin2 fluorescence; actives lie on both sides; F/F0 rise rate, 10–20 s post-thallium. normalized thallium flux at 10 µM. actives 23% (n = 3,700);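 active = thallium flux slope more than 3 SD above or below the plate's solvent-only control mean, mostly below; inconclusive = the two repeat wells disagreed; inactive = no significant shift from solvent-only controls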;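 also: raw slope with 0.1% DMSO as baseline and bumetanide as block control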
# HEK counter1 – counter-screen for KCC2 modulators: effect in parental HEK293 cells. shares compounds with KCC2 mod. thallium flux FluoZin2, ouabain; baseline-ratio fluorescence slope, 10–20 s after thallium. thallium flux rate (normalised fluorescence) at 10 µM. actives 46% (n = 3,700). AID 1716;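 active = thallium flux rate significantly above the same plate's solvent-only control wells, beyond their mean plus 3 SD; inconclusive = the two replicate wells gave conflicting results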
# KCC2 retest ouab – KCC2 (human) modulation, ouabain retest; HEK293-KCC2, thallium flux FluoZin2 fluorescence; bidirectional: low = inhibitor, high = activator; actives 48% (n = 3,700); AID 1717; raw Tl+ flux slope (below DMSO = inhibition, above = activation) at 10 µM; shares compounds with KCC2 mod;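 active = thallium flux slope beyond 3 SD from same-plate DMSO control mean in most replicates, usually higher, sometimes lower; inconclusive = repeat tests gave conflicting results; inactive = no significant difference from controls in most replicates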;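 also: slope of initial-normalized fluorescence between seconds 10 and 20 after thallium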
# HEK counter2 – counter-screen for KCC2 modulators: effect in parental HEK293 cells; AID 1718; thallium flux slope at 10 µM; shares compounds with KCC2 mod; thallium flux FluoZin-2 fluorescence slope; actives 33% (n = 3,700);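 active = thallium flux slope above the same plate's solvent-control mean plus 3 SD in both duplicate wells; inconclusive = duplicate wells that disagreed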;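 also: run without ouabain in cells lacking the KCC2 cotransporter; slope of fluorescence scaled to its starting value between 10 and 20 s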
# * marks the source's active call; other numbers are inactive results; u = inconclusive; x = no result given.
SMILES,ROMK mod,PMI act,ABCB1 inh,KCC2 mod,ABCG2 block,PMI act satM6P,KCC2 sec1,KCC2 bumet counter,KCC2 sec2,HEK counter1,KCC2 retest ouab,HEK counter2
CCOc1ccc(NC(=O)CSc2nnc(C34CC5CC(CC(C5)C3)C4)n2C)cc1,x,0.8,1.6,x,2.6,0.9,x,x,x,x,x,x
CC1Cc2nc(SCC(=O)Nc3ccc4c(c3)OCO4)n(CCc3ccccc3)c(=O)c2S1 (configuration not stated),x,0.8,0.8,-3.97*,-0.3,0.9,0.00609,0.00562,0.0339,u,0.0171*,0.0115
O=C(N1CCOCC1)n1nnc2ccccc21,x,1,0.9,7.54*,2.5,1,0.00665,u,0.0275,0.00779,0.0187,0.0101
Cc1[nH]n(-c2ccccc2)c(=O)c1/C=N/N(C)c1ccccc1,x,1.1,-1.2,22*,-5.8,0.9,0.00668,0.0501*,0.0452*,0.0324*,0.0444*,0.0354*
COc1cccc(Nc2n[nH]c(=S)s2)c1,x,1.5,-1.7,-6.84*,1.4,1.9,0.00622,0.00442,0.0213*,0.0068,0.0115*,0.00927
CCCCn1nnnc1SCC(=O)NCc1ccco1,0.488,1,0.0,4.49*,-0.3,1.1,0.00862,0.00671,0.0311,0.00726,0.0205,u
CCCNCc1cc(OC)c(OCc2ccccc2)cc1Br,-1.1,1.1,-0.4,-1.04,4.8,1.1,x,x,x,x,x,x
COc1ccc(CNC(=S)N/N=C(/C)c2ccccc2)cc1,0.852,x,x,5.69*,x,x,0.00707,0.0231*,0.0338,0.0137*,u,0.0161*
CCCNC(=O)NC1CCCc2ccccc21 (configuration not stated),x,1,0.4,1.16,-1.2,1,x,x,x,x,x,x
COc1ccc(NC(=O)c2csc(Cc3ccccc3)n2)cc1,0.328,0.8,x,x,x,0.8,x,x,x,x,x,x
CC1CCC2C(=O)N(c3ccccc3OC(=O)c3ccccc3F)C(=O)C2C1 (configuration not stated),0.179,1,0.8,1.84,4.3,1,x,x,x,x,x,x
COc1ccc(C(=O)c2ccc(OC)cc2O)c(O)c1,-0.0312,0.9,0.9,5.76*,8.6,1,0.00876,0.00529,0.029,0.00724,0.0264,0.00974
CCOc1ccc(/C=N/n2cnnc2)cc1,x,0.2,0.0,-0.0993,0.7,0.9,x,x,x,x,x,x
CN(CCO)c1ncnc2c1sc1nc(N3CCOCC3)c3c(c12)CCC3,x,x,x,-0.384,x,x,x,x,x,x,x,x
O=S(=O)(NCc1csc(-c2ccccc2)n1)c1ccc(Cl)s1,x,1.1,0.4,-5.72*,3.7,1,0.00509,0.0141*,0.0221*,0.00685,0.0163*,u
